Where “and” joins values, the source holds several entries; their conditions need not be identical. Equal entries are not always repeated.
Tests used:
[1] = test system: PC-3; assay: Cytotoxicity against apoptotic-sensitive human PC3 cells assessed as growth inhibition after 72 hrs by MTT-based colorimetric assay; assay type: functional, cell-based
Method in brief: (§1)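 MTT colorimetric assay, 72 h exposure to the fumarate salt. Read-out is reduction of MTT to formazan by living cells. IC50 is the concentration that reduces the whole cell population by 50%. Six replicates per condition. Where compounds were not tested on every line, apoptosis-sensitive lines were PC3, MCF-7, LoVo and B16F10, and apoptosis-resistant lines were U373, T98G, A549 and SK-MEL-28.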

[2] = test system: T98G; assay: Cytotoxicity against apoptotic-resistant human T98G cells assessed as growth inhibition after 72 hrs by MTT-based colorimetric assay; assay type: functional, cell-based; method in brief: as §1
[3] = test system: SK-MEL-28; assay: Cytotoxicity against apoptotic-resistant human SK-MEL-28 cells assessed as growth inhibition after 72 hrs by MTT-based colorimetric assay; assay type: functional, cell-based; method in brief: as §1
[4] = test system: LoVo; assay: Cytotoxicity against apoptotic-sensitive human LoVo cells assessed as growth inhibition after 72 hrs by MTT-based colorimetric assay; assay type: functional, cell-based; method in brief: as §1
[5] = test system: MCF7; assay: Cytotoxicity against apoptotic-sensitive human MCF7 cells assessed as growth inhibition after 72 hrs by MTT-based colorimetric assay; assay type: functional, cell-based; method in brief: as §1
[6] = Cytotoxicity against apoptotic-resistant human U373 cells assessed as growth inhibition after 72 hrs by MTT-based colorimetric assay; assay type: functional, cell-based, U-373MG ATCC; method in brief: as §1
[7] = test system: A549; assay: Cytotoxicity against apoptotic-resistant human A549 cells assessed as growth inhibition after 72 hrs by MTT-based colorimetric assay; assay type: functional, cell-based; method in brief: as §1
[8] = test system: B16-F10; assay: Cytotoxicity against apoptotic-sensitive mouse B16F10 cells assessed as growth inhibition after 72 hrs by MTT-based colorimetric assay; assay type: functional, cell-based; details: B16-F10, 72 h; method in brief: as §1

| SMILES | IC50 ([1]; Homo sapiens, PC-3, 72 h) | IC50 ([2]; Homo sapiens, T98G, 72 h) | IC50 ([3]; Homo sapiens, SK-MEL-28, 72 h) | IC50 ([4]; Homo sapiens, LoVo, 72 h) | IC50 ([5]; Homo sapiens, MCF7, 72 h) | IC50 ([6]; Homo sapiens, U373 MG, 72 h) | IC50 ([7]; Homo sapiens, A549, 72 h) | IC50 [8] | IC50 ([1]; pc-3) | IC50 ([2]; t98g) | IC50 ([3]; sk-mel-28) | IC50 ([4]; lovo) | IC50 ([5]; mcf7) | IC50 ([6]; u-373mg atcc) | IC50 ([7]; a549) |
| --- | --- | --- | --- | --- | --- | --- | --- | --- | --- | --- | --- | --- | --- | --- | --- |
| C=CCCCCOc1ccccc1-c1cnc(OC)n1C | 86 µM | > 100 µM | 85 µM | 47 µM | 98 µM | > 100 µM | 80 µM | – | – | – | – | – | – | – | – |
| C#CCCCCOc1ncc(-c2ccccc2OC)n1C | 21 µM | 35 µM | 38 µM | 11 µM | 10 µM | – | 22 µM | 34 µM | – | – | – | – | – | – | – |
| C=CCCCCOc1ncc(I)n1C | > 100 µM | > 100 µM | > 100 µM | 84 µM | > 100 µM | – | > 100 µM | 51 µM | – | – | – | – | – | – | – |
| C=CCCCCOc1ccccc1-c1cnc(NC(=O)CCCC=C)n1C | 11 µM | 22 µM | 7 µM | 10 µM | 22 µM | 7 µM | 8 µM | – | – | – | – | – | – | – | – |
| C=CCCCCOc1ncc(-c2cc(Cl)ccc2OC)n1C | 32 µM | 48 µM | 28 µM | 28 µM | 25 µM | – | 34 µM | 29 µM | – | – | – | – | – | – | – |
| C=CCCCCOc1cc(F)ccc1-c1cnc(OCCC=C)n1C | 64 µM | > 100 µM | 83 µM | 45 µM | 59 µM | > 100 µM | 74 µM | – | – | – | – | – | – | – | – |
| C=CCCCCOc1ccccc1-c1cnc(OCCC=C)n1C | 19 µM | 29 µM | 17 µM | 12 µM | 8 µM | 33 µM | 9 µM | – | – | – | – | – | – | – | – |
| C=CCCCCOc1ccccc1-c1cnc(OCCOCC=C)n1C | 36 µM | 65 µM | 59 µM | 26 µM | 32 µM | 60 µM | 34 µM | – | – | – | – | – | – | – | – |
| C=CCCCCOc1cc2ccccc2cc1-c1cnc(OCCC=C)n1C | 14 µM | 32 µM | 25 µM | 25 µM | 25 µM | 27 µM | 21 µM | – | – | – | – | – | – | – | – |
| Cn1c2cnc1OCCCCCCCCCOc1ccccc1-2 | 61 µM | 74 µM | 72 µM | 34 µM | 71 µM | 78 µM | 69 µM | – | – | – | – | – | – | – | – |
| Cc1ccc2c(c1)-c1cnc(n1C)OCCCCCCCCO2 | 36 µM | 63 µM | 55 µM | 34 µM | 34 µM | 57 µM | 41 µM | – | – | – | – | – | – | – | – |
| C=CCCCCOc1ncc(-c2ccccc2OC)n1C | 24 µM | 5 µM | 13 µM | 4 µM | 5 µM | 9 µM | 5 µM | – | – | – | – | – | – | – | – |
| Cn1c2cnc1OCCCCCCCCOc1cc3ccccc3cc1-2 | 25 µM | 32 µM | 23 µM | 16 µM | 19 µM | 24 µM | 26 µM | – | – | – | – | – | – | – | – |
| Cn1c2cnc1OCCCCCCCCOc1cc(F)ccc1-2 | 46 µM | 69 µM | 58 µM | 32 µM | 35 µM | 70 µM | 43 µM | – | – | – | – | – | – | – | – |
| C=CCCCCOc1cc2ccccc2cc1-c1cnc(OCCCCC=C)n1C | 38 µM | 40 µM | 59 µM | 25 µM | 37 µM | 33 µM | 16 µM | – | – | – | – | – | – | – | – |
| Cn1c(-c2ccccc2O)cnc1S(=O)(=O)c1ccccc1 | > 100 µM | > 100 µM | > 100 µM | 56 µM | > 100 µM | > 100 µM | > 100 µM | – | – | – | – | – | – | – | – |

| SMILES | IC50 ([1]; Homo sapiens, PC-3, 72 h) | IC50 ([2]; Homo sapiens, T98G, 72 h) | IC50 ([3]; Homo sapiens, SK-MEL-28, 72 h) | IC50 ([4]; Homo sapiens, LoVo, 72 h) | IC50 ([5]; Homo sapiens, MCF7, 72 h) | IC50 ([6]; Homo sapiens, U373 MG, 72 h) | IC50 ([7]; Homo sapiens, A549, 72 h) | IC50 [8] | IC50 ([1]; pc-3) | IC50 ([2]; t98g) | IC50 ([3]; sk-mel-28) | IC50 ([4]; lovo) | IC50 ([5]; mcf7) | IC50 ([6]; u-373mg atcc) | IC50 ([7]; a549) |
| --- | --- | --- | --- | --- | --- | --- | --- | --- | --- | --- | --- | --- | --- | --- | --- |
| Cn1c2cnc1OCCCCCCCCCCOc1cc3ccccc3cc1-2 | 25 µM | 22 µM | 33 µM | 28 µM | 24 µM | 29 µM | 20 µM | – | – | – | – | – | – | – | – |
| C=CCCCCOc1ccccc1-c1cnc(S(=O)(=O)c2ccccc2)n1C | 33 µM | 71 µM | 38 µM | 27 µM | 25 µM | 63 µM | 38 µM | – | – | – | – | – | – | – | – |
| C=CCCOc1ccccc1-c1cnc(S(=O)(=O)c2ccccc2)n1C | 42 µM | > 100 µM | 60 µM | 32 µM | 67 µM | > 100 µM | 73 µM | – | – | – | – | – | – | – | – |
| Cn1c2cnc1OCCCCCCCCOc1ccc(F)cc1-2 | 52 µM | 77 µM | 72 µM | 43 µM | 52 µM | 73 µM | 58 µM | – | – | – | – | – | – | – | – |
| COc1ccc2c(c1)-c1cnc(n1C)OCCCCCCCCO2 | 40 µM | 68 µM | 57 µM | 34 µM | 32 µM | 63 µM | 40 µM | – | – | – | – | – | – | – | – |
| C=CCCCCOc1ccc(F)cc1-c1cnc(OCCC=C)n1C | 52 µM | 87 µM | 82 µM | 38 µM | 43 µM | 73 µM | 61 µM | – | – | – | – | – | – | – | – |
| Cn1c2cnc1OCCCCCCCCCCOc1ccccc1-2 | 31 µM | 41 µM | 31 µM | 33 µM | 24 µM | 31 µM | 48 µM | – | – | – | – | – | – | – | – |
| C=CCCCCOc1ccc(C)cc1-c1cnc(OCCC=C)n1C | 59 µM | 94 µM | 83 µM | 41 µM | 53 µM | 33 µM | 59 µM | – | – | – | – | – | – | – | – |
| Cn1c2cnc1OCCCCCCCCCCCOc1ccccc1-2 | 36 µM | 56 µM | 47 µM | 32 µM | 41 µM | 48 µM | 36 µM | – | – | – | – | – | – | – | – |
| C=CCCCCOc1ccccc1-c1cnc(OCCCC=C)n1C | 28 µM | 3 µM | 19 µM | 4 µM | 7 µM | 5 µM | 3 µM | – | – | – | – | – | – | – | – |
| C=CCCOc1ncc(-c2ccccc2OC)n1C | 25 µM | 39 µM | 21 µM | 24 µM | 27 µM | 16 µM | 22 µM | – | – | – | – | – | – | – | – |
| Cn1c2cnc1NC(=O)CCCCCCCCCOc1ccccc1-2 | 61 µM | 64 µM | 59 µM | 33 µM | 61 µM | 38 µM | 43 µM | – | – | – | – | – | – | – | – |
| C=CCCCCOc1ccc(OC)cc1-c1cnc(OCCC=C)n1C | 43 µM | 74 µM | 62 µM | 33 µM | 37 µM | 67 µM | 43 µM | – | – | – | – | – | – | – | – |
| C=CCCCCCOc1ncc(-c2ccccc2OCCCCC=C)n1C | 70 µM | 63 µM | 79 µM | 32 µM | 63 µM | 76 µM | 62 µM | – | – | – | – | – | – | – | – |
| Cn1c2cnc1OCCCCCCCCOc1ccccc1-2 (single isomer, unassigned; atropisomer) | – | – | – | – | – | – | – | – | 49 µM and 57 µM | 75 µM and 92 µM | 64 µM and 66 µM | 37 µM and 63 µM | 44 µM and 43 µM | 71 µM | 59 µM and 54 µM |
| COc1ccccc1-c1cnc(OC)n1C | > 100 µM | > 100 µM | > 100 µM | 73 µM | > 100 µM | > 100 µM | > 100 µM | – | – | – | – | – | – | – | – |

From ChEMBL document CHEMBL3091366, “New 5-Aryl-1H-imidazoles display in vitro antitumor activity against apoptosis-resistant cancer models, including melanomas, through mitochondrial targeting” (J Med Chem, 2013)
